High-throughput results: PubChem, several laboratories
CHT PAM = human CHT allosteric activation; 310,000 compounds, 0.49% hits; B-score at 10 µM; Q9GZV3; CHT-expressing cells, membrane potential dye, choline EC20; stronger effect = higher value; LV-AA mutant CHT in HEK293 cells;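 active = initial fluorescence not abnormally high and integrated response B-score, plate-corrected, over 3 SD above library mean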
Target sequence (Q9GZV3 whole entry, looked up): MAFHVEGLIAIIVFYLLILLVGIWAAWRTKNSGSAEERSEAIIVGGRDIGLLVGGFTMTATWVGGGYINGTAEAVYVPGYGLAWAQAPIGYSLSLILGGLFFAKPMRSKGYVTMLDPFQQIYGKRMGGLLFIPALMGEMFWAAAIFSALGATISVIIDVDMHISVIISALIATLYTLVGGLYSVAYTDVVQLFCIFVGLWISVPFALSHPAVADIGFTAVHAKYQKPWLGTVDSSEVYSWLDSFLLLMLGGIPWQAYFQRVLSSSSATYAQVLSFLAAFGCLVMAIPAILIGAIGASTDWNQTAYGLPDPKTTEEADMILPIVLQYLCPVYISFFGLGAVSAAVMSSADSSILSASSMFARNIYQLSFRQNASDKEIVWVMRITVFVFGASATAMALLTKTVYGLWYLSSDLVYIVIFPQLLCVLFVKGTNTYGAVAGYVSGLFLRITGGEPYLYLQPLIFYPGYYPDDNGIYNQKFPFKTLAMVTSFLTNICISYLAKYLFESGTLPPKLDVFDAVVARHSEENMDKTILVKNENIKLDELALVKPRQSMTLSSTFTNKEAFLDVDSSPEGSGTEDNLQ
GalR3 antag = antagonists of human GalR3 | O60755 | HEK293 GalR3-CNG cAMP membrane potential fluorescence; galR3 body fused to GalR1 C-terminus | 360,000 compounds, 0.44% hits | AID 651719 | inhibition, % at 3 µM;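 active = inhibition above the screen-wide average plus 3 SD, cut at about 13% in these data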;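 note: forskolin and galanin both at EC90 stimulate the cells; cAMP rise reported by CNG channel membrane potential dye signal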
CHT inh = human CHT choline transport inhibition; 310,000 compounds, 0.86% hits; B-score at 10 µM; CHT-expressing cells, membrane potential dye, choline response; stronger effect = lower value; Q9GZV3;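 active = B-score over 3 SD under the library average, and starting fluorescence ratio not unusually high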;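 note: choline stimulus applied at its EC90 after an EC20 pre-addition; B-score computed on integrated fluorescence ratio after choline addition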
NR2E3 ag-1 = human photoreceptor-specific nuclear receptor agonism. CHO-S Gal4-NCOR/VP16-NR2E3 two-hybrid, luciferase. Q9Y5X4. 360,000 compounds, 0.35% hits. inhibition of corepressor binding, % at 3.98 µM;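 active = inhibition above the mean of all tested compounds plus 3 SD, cut at about 70% in these data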;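 note: higher means lower luciferase signal from less NR2E3 corepressor binding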
NR2F2 inh = blocks human COUP-TFII nuclear receptor; 370,000 compounds, 0.7% hits; AID 686940; inhibition, % at 8.6 µM; HEK293T NGFI-A luciferase reporter, luminescence; P24468;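 active = inhibition above a per-plate cutoff, mean inhibition of test wells between control levels plus 3 SD, cut at about 38% in these data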;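 note: cells cotransfected with COUP-TFII expression vector driving the NGFI-A reporter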
NR2E3 ag-2 = activates human photoreceptor nuclear receptor NR2E3; inhibition of corepressor binding, % at 4.78 µM; AID 2300; GST-NR2E3/biotin-RetCOR TR-FRET, 1536-well; 320,000 compounds, 0.12% hits; Q9Y5X4;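 active = percent inhibition above the cutoff of mean plus 3 SD of all tested compounds, set per screening campaign, cut at about 20% in these data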
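Test system: GST-NR2E3 and biotin-RetCOR proteins | Quantity: 1.35 nM GST-tagged NR2E3 final | Medium: Tris pH 7.5 | Also added: 7 nM biotin-RetCOR | Dosing: Compound at 4.8 µM, single dose | Timing: 5 h at 4 °C | Detection: Time-resolved FRET | Read-out basis: Percent inhibition | Benchmarks: Biotin wells as high control, 0.6% DMSO wells as low control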
CHT activ conf = human CHT activation, confirmatory screen | shares compounds with CHT PAM | CHT-expressing cells, membrane potential dye fluorescence (FDSS); % of choline EC20–EC90 response window; HEK293 expressing CHT LV-AA mutant; choline added at its EC20 | activation, % at 10 µM | 2,500 compounds, 91% hits | AID 504833;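 active = primary screen active, with duplicate mean activation above negative control mean plus 3 SD, cut at about 11% in these data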
HEK293 MP dye = counter-screen for CHT activators: effect in parental HEK293 cells. shares compounds with CHT PAM. 2,500 compounds, 62% hits. ratio readout change at 10 µM, hits read low. membrane potential dye fluorescence (FDSS); measured after EC20 choline addition;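 active = duplicate-averaged ratio beyond 3 SD from buffer wells, up or down, though filed actives are nearly all decreases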
A number is an active result; . = inactive; / = no result given. This is a sample that favours compounds with a hit; in the whole collection about 2.3% have one here.

SMILES | CHT PAM | GalR3 antag | CHT inh | NR2E3 ag-1 | NR2F2 inh | NR2E3 ag-2 | CHT activ conf | HEK293 MP dye
Nn1c(SCC(=O)Nc2nccs2)nnc1-c1cc(-c2ccc(Cl)cc2)n[nH]1 | / | / | / | / | . | / | / | /
Cc1ccc(N(C)C(=O)C2CCCN2S(=O)(=O)c2ccc3c(c2)n(C)c(=O)c(=O)n3C)cc1 (stereo not given) | 6.5 | . | . | . | . | . | 24 | -44
CCOC(=O)c1ccc2nc(C)cc(Nc3cccc(C(=O)O)c3)c2c1 | . | / | . | / | / | . | 26.8 | -24.8
CCC(C)(C)n1nnnc1C(C(C)C)N1CCSCC1 (stereo not given) | . | . | . | . | . | . | . | .
Cc1c(NC(=O)C2CCCN(S(=O)(=O)c3ccc(Cl)s3)C2)c(=O)n(-c2ccccc2)n1C (stereo not given) | / | / | / | / | . | / | / | /
CSc1ccc(C(=O)C2CCCN(C(=O)CCn3cncn3)C2)cc1 (stereo not given) | . | . | . | . | . | . | / | /
CCn1cc(C(=O)OCC(=O)N2C(C)CCCC2C)c(=O)c2ccc(C)nc21 (stereo not given) | . | . | . | . | . | . | 39 | -29
Clc1ccc(CSc2nncn2-c2ccc3c(c2)OCCO3)cc1 | 13 | . | . | . | . | . | . | .
COc1ccc(-c2nc(CN3CCC(C(=O)NC4CCN(Cc5ccccc5)CC4)CC3)c(C)o2)cc1OC | 7.55 | . | . | . | . | . | 59.7 | -50.7
O=C1CSc2ccc(C(=O)N3CCCC(C(=O)N4CCN(c5ccc(F)cc5)CC4)C3)cc2N1 (stereo not given) | / | / | / | / | . | / | / | /
Cn1c(=O)c([N+](=O)[O-])c(NCCCn2ccnc2)c2ccccc21 | . | . | . | . | . | . | 58 | -55
CCOC(=O)CN1C(=O)S/C(=C/c2cc(C)n(C)c2C)C1=O | . | . | . | . | . | . | / | /
CCN1CCS/C1=C/C=C/C1=[N+](CC)CCS1 | 6.9 | / | . | . | / | . | 45 | -31
CC(C)(C)C(=O)OC12CCCN(C1)/C(=C/c1ccc(Cl)cc1)C2 (stereo not given) | / | / | / | / | . | / | / | /
CCOC(=O)[C@]12CCCC=C1N(CCCOC)C(=O)[C@@H]2CC(=O)N1CCCC1 | / | / | / | / | . | / | / | /
CCN1c2ccccc2-c2nc3ccccc3n2C1c1cccs1 (stereo not given) | 7.4 | . | . | . | . | . | 45 | .
COc1ccc(NC(=O)COC(=O)c2c3c(nc4ccccc24)CCCC3)cc1Cl | . | . | . | . | . | . | 13 | .
Cc1oc2cc3oc(=O)c(CCC(=O)NC4CC4)c(C)c3cc2c1C | . | . | . | . | . | . | / | /
CCn1cc(C(=O)OCC(=O)N(C)C2CCS(=O)(=O)C2)c(=O)c2ccc(C)nc21 (stereo not given) | 8.6 | . | . | . | . | . | 54 | -62
Cc1ccc2c(c1)c(-c1ccccc1)nc1nncn12 | . | . | . | . | . | . | 38.1 | -32.5
CCCCCCCCCCOC(=O)Cn1c(COc2cccc(C)c2)[n+](C)c2ccccc21 | . | . | . | . | . | . | . | -41
CCC1CCCCN1CCCNC(=O)C1CCN(Cc2nc(-c3ccc(Cl)cc3)oc2C)CC1 (stereo not given) | . | / | . | . | / | . | 36.1 | -29.6
N=c1c2c3c(sc2ncn1CCCO)CCCC3 | 9.53 | . | . | . | . | . | 26.5 | -56.1
O=C(NC1CCCCN(Cc2ccc(OC(F)(F)F)cc2)C1=O)c1cccc(C(F)(F)F)c1 (stereo not given) | / | / | / | / | . | / | / | /
COCCn1c(-c2cccs2)csc1=Nc1cccnc1 | . | . | . | . | . | . | / | /
SMILES | CHT PAM | GalR3 antag | CHT inh | NR2E3 ag-1 | NR2F2 inh | NR2E3 ag-2 | CHT activ conf | HEK293 MP dye
Cc1csc2c(N3CCN(C(=O)NC(C)(C)C)CC3)ncnc12 | . | . | . | . | . | . | / | /
COc1ccc(/C=C/C(Cc2cccc(C(C)=O)c2)c2ccc(C)cc2)cc1 (stereo not given) | / | / | / | / | . | / | / | /
CCN1CCc2c(sc(N)c2C#N)C1 | . | . | . | . | . | . | 37 | -39
CC(C)(C)n1nnnc1C(c1ccc(C(F)(F)F)cc1)N(Cc1ccc(F)cc1)Cc1ccco1 (stereo not given) | 11.5 | . | . | . | . | . | 30.9 | .
CCCCn1cnc2sc3c(c2c1=N)CCCC3 | . | . | . | . | . | . | 53.1 | -41.3
CCN(Cc1ccccc1)C(=O)C1CCCN(c2ncccn2)C1 (stereo not given) | / | / | / | / | . | / | / | /
N#C[C@@H]1N[C@H](CO)[C@@H]1c1ccccc1 | / | / | / | / | . | / | / | /
Cc1ccc(Cl)cc1N1CCN(C(=O)C2CCC(=O)N(C3CCCCCC3)C2)CC1 (stereo not given) | 9.2 | . | . | . | . | . | 24 | .
CCCC1=[N+](CC(=O)c2ccccc2)CCn2c(C)ccc21 | 8.1 | . | . | . | . | . | 40 | .
O=C(NNc1ccccc1)c1ccccc1 | / | . | / | . | . | / | / | /
Nc1c2c(nc3ccn(Cc4ccccc4)c(=O)c13)CCC2 | 6.98 | . | . | . | . | . | 54.0 | -50.2
COc1ccc2nc(N(CCN(C)C)C(=O)/C=C/c3cccs3)sc2c1 | 7.2 | . | . | . | . | . | 35 | -32
O=C(Nc1cccc(F)c1)N1CCCCCC1 | . | . | . | . | . | . | / | /
CSc1nc(NCCCN(C)C)c2c3c(sc2n1)CN(C)CC3 | . | . | . | / | . | / | / | /
COC(=O)C1CN(CCO)CCS(=O)(=O)N1Cc1cn(Cc2cccc(Cl)c2)nn1 (stereo not given) | / | / | / | / | . | / | / | /
CC(CCc1ccccc1)NC(=O)/C=C/c1ccc(Cl)cc1 (stereo not given) | . | . | . | . | . | . | . | .
COC(=O)c1ccc(N2CCN(C)CC2)c(NC(=O)c2cccs2)c1 | 6.7 | . | . | . | . | . | 33 | -71
CC(=O)N1CCN(S(=O)(=O)c2cccc(C(=O)NC3CCCc4ccccc43)c2)CC1 (stereo not given) | . | . | . | . | . | . | / | /
O=C(CCN1C(=O)/C(=C\c2ccccc2)SC1=S)NNC(=O)c1ccccc1O | . | . | . | . | . | . | / | /
CCCCN(CCCNC(=O)c1ccc(CS(=O)(=O)c2c(Cl)cccc2Cl)o1)Cc1ccccc1 | . | . | . | . | . | . | 43.9 | -41.7
CCN1CCN(C(=S)Nc2ccc3nc(N4CCN(CC)CC4)cc(C)c3c2)CC1 | . | . | . | . | . | . | 27 | -37
Cc1cc(OCC(=O)NCCN2CCOCC2)c2c(C)c(C)c(=O)oc2c1 | . | . | . | . | . | . | 56.4 | -54.3
